ChEMBL document CHEMBL1121917, “Structure--activity relationships in a broad-spectrum anthelmintic series. Acid chloride phenylhydrazones. 1. Aryl substitutions and chloride variations” (1981)

Key:
[1] = test system: Ovis aries; test: Percent reduction in Haemonchus eggs per gram, after treatment with 200 mg/kg dose of compound perorally in sheep; type: functional, Egg; conditions: dose 200 mg/kg; route oral
Summary of the method: (§1)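 Naturally parasitized lambs were dosed orally at the stated mg/kg. Dosing was either as a suspension of finely ground compound by stomach tube, or as ground compound weighed into gelatin capsules and given by balling gun. Activity was scored by the clinical test method: the decrease in posttreatment helminth eggs per gram.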

[2] = test system: Ovis aries; test: Percent reduction in Trichostrongylus eggs per gram, after treatment with 100 mg/kg dose of compound perorally in sheep; type: functional, Egg; conditions: route oral
Summary of the method: (§2)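 Naturally parasitized lambs, dosed orally either with a suspension by stomach tube or with finely ground compound in gelatin capsules by balling gun. Activity was scored by the clinical test method, meaning a significant fall in helminth egg counts after treatment.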

[3] = test system: Ovis aries; test: Percent reduction in Oesophagostomum eggs per gram, after treatment with 200 mg/kg dose of compound perorally in sheep; type: functional, Egg; conditions: dose 200 mg/kg; route oral; summary of the method: as §1
[4] = organism: Mus musculus; test: Percent clearance of Hymenolepis nana from mouse after oral treatment of 1.5 mg/mouse/day; type: functional
Summary of the method: (§3)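 Mice naturally carrying Syphacia obvelata were experimentally infected with Nematospiroides dubius and Hymenolepis nana, then grouped after a 2-week prepatency. Finely ground compound was suspended in aqueous 0.10% carboxymethylcellulose, 0.04% polysorbate 80 and 0.0042% polyparaben, and 0.1 mL was given orally by cannula once daily for 4 days to five mice. Necropsy followed 2 days later, scoring presence or absence of each parasite. Control clearance was subtracted from the treated clearance.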

[5] = organism: Canis familiaris; test: Percent reduction in Uncinaria eggs per gram, after oral treatment of 20 mg/dog dose of compound in a single treatment; type: functional, Canis lupus familiaris, Egg
[6] = test system: Ovis aries; test: Percent reduction in Haemonchus eggs per gram, after treatment with 100 mg/kg dose of compound perorally in sheep; type: functional, Egg; conditions: route oral
Summary of the method: (§4)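 Naturally parasitized lambs received compound orally, either as the aqueous suspension by stomach tube or as finely ground powder in gelatin capsules by balling gun. Activity was judged by the clinical test method, as a significant decrease in posttreatment helminth egg counts.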

[7] = organism: Canis familiaris; test: Percent reduction in Ancylostoma eggs per gram, after oral treatment of 20 mg/dog dose of compound in a triple treatment; type: functional, Canis lupus familiaris, Egg
Summary of the method: (§5)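 Dogs naturally infected with Toxascaris leonina were experimentally infected with mixed Ancylostoma caninum and Uncinaria stenocephala larvae. Finely ground compound was given orally in gelatin capsules. Fecal egg counts were taken three times before and three times after treatment, and activity was taken as the fall in egg counts.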

[8] = test system: Ovis aries; test: Percent reduction in Ostertagia eggs per gram, after treatment with 200 mg/kg dose of compound perorally in sheep; type: functional, Egg; conditions: route oral; summary of the method: as §2
[9] = organism: Canis familiaris; test: Percent reduction in Uncinaria eggs per gram, after oral treatment of 25 mg/dog dose of compound in a single treatment; type: functional, Canis lupus familiaris, Egg
[10] = test system: Ovis aries; test: Percent reduction in Trichostrongylus eggs per gram, after treatment with 200 mg/kg dose of compound perorally in sheep; type: functional, Egg; conditions: route oral; summary of the method: as §2
[11] = test system: Ovis aries; test: Percent reduction in Oesophagostomum eggs per gram, after treatment with 100 mg/kg dose of compound perorally in sheep; type: functional, Egg; conditions: route oral; summary of the method: as §1
[12] = organism: Canis familiaris; test: Percent reduction in Uncinaria eggs per gram, after oral treatment of 10 mg/dog dose of compound in a double treatment; type: functional, Canis lupus familiaris, Egg
[13] = test system: Ovis aries; test: Percent reduction in Ostertagia eggs per gram, after treatment with 100 mg/kg dose of compound perorally in sheep; type: functional, Egg; conditions: route oral; summary of the method: as §1
[14] = organism: Canis familiaris; test: Percent reduction in Uncinaria eggs per gram, after oral treatment of 20 mg/dog dose of compound in a triple treatment; type: functional, Canis lupus familiaris, Egg
[15] = organism: Canis familiaris; test: Percent reduction in Ancylostoma eggs per gram, after oral treatment of 10 mg/dog dose of compound in a double treatment; type: functional, Canis lupus familiaris, Egg; summary of the method: as §5
[16] = organism: Canis familiaris; test: Percent reduction in Ancylostoma eggs per gram, after oral treatment of 20 mg/dog dose of compound in a single treatment; type: functional, Canis lupus familiaris, Egg; summary of the method: as §5
[17] = test system: Ovis aries; test: Percent reduction in Strongyloides eggs per gram, after treatment with 100 mg/kg dose of compound perorally in sheep; type: functional, Egg; conditions: route oral; summary of the method: as §2
[18] = test system: Ovis aries; test: Percent reduction in Trichuris eggs per gram, after treatment with 100 mg/kg dose of compound perorally in sheep; type: functional, Egg; conditions: route oral; summary of the method: as §2
[19] = test system: Ovis aries; test: Percent reduction in Trichostrongylus eggs per gram, after treatment with 150 mg/kg dose of compound intraperitoneally in sheep; conditions: route intraperitoneal
[20] = organism: Canis familiaris; test: Percent reduction in Ancylostoma eggs per gram, after oral treatment of 25 mg/dog dose of compound in a single treatment; type: functional, Canis lupus familiaris, Egg; summary of the method: as §5
[21] = test system: Ovis aries; test: Percent reduction in Strongyloides eggs per gram, after treatment with 200 mg/kg dose of compound perorally
[22] = organism: Mus musculus; test: Percent clearance of Syphacaia obvelata from mouse after oral treatment of 1.5 mg/mouse/day; type: functional; summary of the method: as §3
[23] = test system: Ovis aries; test: Percent reduction in Strongyloides eggs per gram, after treatment with 200 mg/kg dose of compound perorally in sheep; type: functional, Egg; conditions: route oral; summary of the method: as §2
[24] = organism: Canis familiaris; test: Percent reduction in Uncinaria eggs per gram, after oral treatment of 75 mg/dog dose of compound in a single treatment; type: functional, Canis lupus familiaris, Egg
[25] = test system: Ovis aries; test: Percent reduction in Ostertagia eggs per gram, after treatment of 200 mg/kg dose of compound perorally in sheep; type: functional, Egg; conditions: route oral; summary of the method: as §1
[26] = organism: Mus musculus; test: Percent clearance of Nematospiroides dubius from mouse after oral treatment of 0.45 mg/mouse/day; type: functional; summary of the method: as §3
[27] = test system: Ovis aries; test: Percent reduction in Trichostrongylus eggs per gram, after treatment with 400 mg/kg dose of compound perorally in sheep; type: functional, Egg; conditions: route oral; summary of the method: as §2
[28] = test system: Ovis aries; test: Percent reduction in Oesophagostomum eggs per gram, after treatment of 200 mg/kg dose of compound perorally in sheep; type: functional, Egg; conditions: route oral; summary of the method: as §1
[29] = test system: Ovis aries; test: Percent reduction in Trichuris eggs per gram, after treatment with 200 mg/kg dose of compound perorally in sheep; type: functional, Egg; conditions: dose 200 mg/kg; route oral; summary of the method: as §2
[30] = test system: Ovis aries; test: Percent reduction in Strongyloides eggs per gram, after treatment with 400 mg/kg dose of compound perorally in sheep; type: functional, Egg; conditions: route oral; summary of the method: as §2
[31] = test system: Ovis aries; test: Percent reduction in Trichostrongylus eggs per gram, after treatment of 200 mg/kg dose of compound perorally in sheep; type: functional, Egg; conditions: route oral
Summary of the method: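 Lambs naturally parasitized with helminths. Finely ground compound was given orally, either as an aqueous suspension by stomach tube or weighed into gelatin capsules given by balling gun. Activity was assessed by the clinical test method: the reduction in helminth egg counts after treatment.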

[32] = test system: Ovis aries; test: Percent reduction in Haemonchus eggs per gram, after treatment of 200 mg/kg dose of compound perorally in sheep; type: functional, Egg; conditions: route oral; summary of the method: as §4
[33] = test system: Ovis aries; test: Percent reduction in Haemonchus eggs per gram, after treatment with 400 mg/kg dose of compound perorally in sheep; type: functional, Egg; conditions: route oral; summary of the method: as §1
[34] = organism: Mus musculus; test: Percent clearance of Syphacaia obvelata from mouse after oral treatment of 0.45 mg/mouse/day; type: functional; summary of the method: as §3
[35] = organism: Canis familiaris; test: Percent reduction in Toxascaris eggs per gram, after oral treatment of 75 mg/dog dose of compound in a single treatment; type: functional, Canis lupus familiaris, Egg
Summary of the method: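 Dogs naturally infected with Toxascaris leonina were experimentally infected with mixed Ancylostoma caninum and Uncinaria stenocephala larvae. Finely ground compound was given orally in gelatin capsules. Three egg count determinations were made before and three after treatment in each experiment.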

[36] = test system: Ovis aries; test: Percent reduction in Ostertagia eggs per gram, after treatment with 400 mg/kg dose of compound perorally in sheep; type: functional, Egg; conditions: route oral; summary of the method: as §2
[37] = test system: Ovis aries; test: Percent reduction in Trichuris eggs per gram, after treatment with 400 mg/kg dose of compound perorally in sheep; type: functional, Egg; conditions: route oral; summary of the method: as §2
[38] = organism: Mus musculus; test: Percent clearance of Nematospiroides dubius from mouse after oral treatment of 0.57 mg/mouse/day; type: functional; summary of the method: as §3
[39] = organism: Mus musculus; test: Percent clearance of Syphacaia obvelata from mouse after oral treatment of 0.57 mg/mouse/day; type: functional; summary of the method: as §3

CCCCOc1ccc(/C(Cl)=N/Nc2ccccc2)cc1 showed a Reduction [1] of 100%, a Reduction [2] of 100% and a Reduction [3] of 100%. The Parasite_Clearance [4] was 100%, the Reduction [5] was 86% and the Reduction [6] was 100%. For the same molecule, the Reduction [7] was 0%, the Reduction [8] was 100% and the Reduction [9] was 67%. It also gave a Reduction [10] of 100%, a Reduction [11] of 100% and a Reduction [12] of 75%. It also gave a Reduction [13] of 100%, a Reduction [14] of 100% and a Reduction [15] of 92%. For the same molecule, the Reduction [16] was 86%, the Reduction [17] was 32% and the Reduction [18] was 100%. It also gave a Reduction [19] of 0%, a Reduction [20] of 100% and a Reduction [21] of 100%. The Parasite_Clearance [22] was 100%.

Molecule Fc1c(F)c(F)c(/C(Cl)=N/Nc2ccccc2)c(F)c1F has a Reduction [23] of 93%, a Reduction [24] of 100% and a Reduction [25] of 93%. For the same molecule, the Parasite_Clearance [26] was 0%, the Reduction [27] was 96% and the Reduction [28] was 100%. For the same molecule, the Reduction [29] was 10%, the Reduction [30] was 99% and the Reduction [31] was 0%. It also gave a Reduction [32] of 85%, a Reduction [33] of 96% and a Parasite_Clearance [34] of 0%. The Reduction [35] was 71.4%, the Reduction [36] was 95% and the Reduction [37] was 88%.

Molecule Cl/C(=N\Nc1ccccc1)c1cc(Cl)cc(Cl)c1 has a Parasite_Clearance [38] of 0% and a Parasite_Clearance [39] of 25%.
